Assay results as given in ChEMBL document CHEMBL3600299, “Identification of alpha-substituted acylamines as novel, potent, and orally active mGluR5 negative allosteric modulators” (Bioorg Med Chem Lett, 2015).
Active and inactive are the calls of the source.

Tests used:
[1] = biological target: T1, Metabotropic glutamate receptor 5 (Homo sapiens, UniProt P41594); test: Negative allosteric modulator activity against human mGluR5 expressed in HEK293 cells assessed as inhibition of glutamate-induced inositol phosphate accumulation by IP-one HTRF assay; assay type: functional, cell-based
Procedure, shortened: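 HEK293 cells stably expressing human mGluR5 incubated 60 min with 2.5 lmol/L glutamate, with or without compound. Glutamate-induced inositol phosphate (IP1) accumulation read by IP-One HTRF kit.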
Target sequence in this assay (P41594 whole entry): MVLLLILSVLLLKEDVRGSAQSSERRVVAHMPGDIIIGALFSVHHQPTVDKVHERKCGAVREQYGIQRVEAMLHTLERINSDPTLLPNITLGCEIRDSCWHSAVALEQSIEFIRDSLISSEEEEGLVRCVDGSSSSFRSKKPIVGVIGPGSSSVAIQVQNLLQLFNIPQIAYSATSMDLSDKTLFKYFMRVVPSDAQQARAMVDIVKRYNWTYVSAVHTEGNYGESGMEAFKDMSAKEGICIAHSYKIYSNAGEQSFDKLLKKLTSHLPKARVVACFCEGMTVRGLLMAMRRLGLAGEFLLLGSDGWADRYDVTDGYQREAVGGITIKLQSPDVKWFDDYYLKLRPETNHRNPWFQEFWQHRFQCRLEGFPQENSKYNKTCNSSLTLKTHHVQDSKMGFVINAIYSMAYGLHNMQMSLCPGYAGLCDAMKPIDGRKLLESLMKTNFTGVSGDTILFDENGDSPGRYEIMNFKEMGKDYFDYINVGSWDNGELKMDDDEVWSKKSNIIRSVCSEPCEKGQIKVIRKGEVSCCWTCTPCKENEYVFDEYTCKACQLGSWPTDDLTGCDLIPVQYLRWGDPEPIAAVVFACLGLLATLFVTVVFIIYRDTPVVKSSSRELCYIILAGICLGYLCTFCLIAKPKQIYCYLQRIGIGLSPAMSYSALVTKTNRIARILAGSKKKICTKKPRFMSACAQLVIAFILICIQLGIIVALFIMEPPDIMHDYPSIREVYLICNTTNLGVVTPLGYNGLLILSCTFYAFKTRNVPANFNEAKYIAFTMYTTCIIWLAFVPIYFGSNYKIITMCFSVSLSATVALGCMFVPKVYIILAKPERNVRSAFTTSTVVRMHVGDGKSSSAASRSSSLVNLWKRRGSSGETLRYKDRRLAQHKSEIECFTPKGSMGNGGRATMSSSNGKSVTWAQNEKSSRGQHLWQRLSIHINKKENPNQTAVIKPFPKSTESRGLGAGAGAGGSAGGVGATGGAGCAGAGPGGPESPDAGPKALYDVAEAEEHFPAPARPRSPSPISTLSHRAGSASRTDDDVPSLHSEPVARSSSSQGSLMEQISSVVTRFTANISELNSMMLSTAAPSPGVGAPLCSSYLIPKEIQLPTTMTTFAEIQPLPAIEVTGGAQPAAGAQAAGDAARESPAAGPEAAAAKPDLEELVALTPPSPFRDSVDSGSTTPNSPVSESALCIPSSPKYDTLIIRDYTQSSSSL

[2] = biological target: T1, Metabotropic glutamate receptor 5; test: Negative allosteric modulator activity against human mGluR5 expressed in HEK293 cells assessed as inhibition of glutamate-induced inositol phosphate accumulation at 100 nM by IP-one HTRF assay; assay type: functional, cell-based
Target sequence in this assay (P41594 21-1212 limits assumed): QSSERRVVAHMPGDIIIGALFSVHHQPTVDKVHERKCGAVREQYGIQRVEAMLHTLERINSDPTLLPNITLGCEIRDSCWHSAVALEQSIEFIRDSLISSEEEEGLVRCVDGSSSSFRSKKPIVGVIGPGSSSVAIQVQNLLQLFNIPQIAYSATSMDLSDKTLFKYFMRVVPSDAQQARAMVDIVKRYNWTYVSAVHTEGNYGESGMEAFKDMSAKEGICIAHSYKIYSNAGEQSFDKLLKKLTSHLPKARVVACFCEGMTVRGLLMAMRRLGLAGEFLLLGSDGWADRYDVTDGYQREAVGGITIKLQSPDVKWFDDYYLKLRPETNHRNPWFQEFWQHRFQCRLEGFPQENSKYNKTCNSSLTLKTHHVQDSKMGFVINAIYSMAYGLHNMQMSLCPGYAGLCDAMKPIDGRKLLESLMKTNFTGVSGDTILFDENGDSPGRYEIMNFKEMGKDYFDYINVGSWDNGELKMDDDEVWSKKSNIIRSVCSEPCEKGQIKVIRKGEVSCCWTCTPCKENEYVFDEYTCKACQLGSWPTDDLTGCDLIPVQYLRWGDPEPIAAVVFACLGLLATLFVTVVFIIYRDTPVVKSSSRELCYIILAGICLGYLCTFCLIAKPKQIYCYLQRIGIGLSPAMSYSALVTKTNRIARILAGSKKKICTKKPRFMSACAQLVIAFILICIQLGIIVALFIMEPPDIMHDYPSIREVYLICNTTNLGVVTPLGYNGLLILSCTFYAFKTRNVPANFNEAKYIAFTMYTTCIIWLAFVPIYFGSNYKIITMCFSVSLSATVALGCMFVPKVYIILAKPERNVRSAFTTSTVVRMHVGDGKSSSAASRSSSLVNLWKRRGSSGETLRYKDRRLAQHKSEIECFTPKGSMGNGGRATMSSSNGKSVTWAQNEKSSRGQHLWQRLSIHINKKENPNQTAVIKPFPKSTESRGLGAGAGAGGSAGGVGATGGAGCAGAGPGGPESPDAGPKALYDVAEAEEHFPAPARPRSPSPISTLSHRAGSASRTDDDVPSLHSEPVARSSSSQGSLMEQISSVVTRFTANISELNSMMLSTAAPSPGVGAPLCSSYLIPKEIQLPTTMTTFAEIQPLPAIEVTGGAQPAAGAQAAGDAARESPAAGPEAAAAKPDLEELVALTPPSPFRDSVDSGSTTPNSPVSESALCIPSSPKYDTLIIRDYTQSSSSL

Mus musculus [3] = test: Anxiolytic-like activity in mouse model of stress-induced hyperthermia assessed as reduction in stress-induced hyperthermia response at 1 mg/kg, po dosed 1 hr before first rectal temperature measurement; assay type: functional, organism-based
Procedure, shortened: (§1)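 Mice dosed orally with test article in 0.5% methylcellulose vehicle 1 h before first rectal temperature (T1); second rectal temperature (T2) taken 10 min after T1. Basal temperature from T1; SIH response defined as T2–T1. Mean ± SEM, n = 10 per group; one-tailed Williams' test vs vehicle, p <0.025.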

Mus musculus [4] = test: Effect on basal rectal temperature in mouse model of stress-induced hyperthermia at 0.1 to 1 mg/kg, po dosed 1 hr before first rectal temperature measurement; assay type: ADME, organism-based; details: in vivo; procedure, shortened: as §1

SMILES | IC50 [1] [nM] | also measured
CCC[C@@H](NC(=O)c1nccs1)c1cnc(Nc2cccnc2)c(Cl)c1 | 71.4 | –
CC[C@@H](NC(=O)c1nccs1)c1cnc(Nc2ccc(C)nc2)c(Cl)c1 | 15.4 | –
CCC[C@@H](NC(=O)c1cocn1)c1cnc(Nc2ccc(C)nc2)c(Cl)c1 | 23.3 | –
CCCC[C@@H](NC(=O)c1nccs1)c1cnc(Nc2ccc(C)nc2)c(Cl)c1 | 30.9 | –
Cc1ccc(Nc2ncc([C@H](NC(=O)c3nccs3)C3CCC3)cc2Cl)cn1 | 9.3 | –
Cc1ccc(Nc2ncc(C3CCCN3C(=O)c3nccs3)cc2Cl)cn1 (stereo not given) | 182 | –
CCC[C@@H](NC(=O)c1cscn1)c1cnc(Nc2ccc(C)nc2)c(Cl)c1 | 31.2 | –
CCC[C@@H](NC(=O)c1nccs1)c1cnc(Nc2ccc(C)nc2)c(Cl)c1 | 8.2 | –
CC[C@H](NC(=O)c1nccs1)c1cnc(Nc2ccc(C)nc2)c(Cl)c1 | > 1000 | –
CCC[C@@H](NC(=O)c1nc(C)cs1)c1cnc(Nc2ccc(C)nc2)c(Cl)c1 | 10 | –
CCC[C@@H](NC(=O)c1ccccc1)c1cnc(Nc2ccc(C)nc2)c(Cl)c1 | – | inhibition [2]: 30%
CCC[C@@H](NC(=O)c1nccs1)c1cnc(Nc2cnc(C)s2)c(Cl)c1 | 60 | –
Cc1ccc(Nc2ncc([C@H](NC(=O)c3nccs3)C3CCCC3)cc2Cl)cn1 | 16.6 | –
CCC[C@@H](NC(=O)c1ncco1)c1cnc(Nc2ccc(C)nc2)c(Cl)c1 | 42.2 | –
CCCC(NC(=O)c1nccs1)c1cnc(Nc2ccc(C)nc2)c(Cl)c1 (stereo not given) | 28.7 | –
Cc1ccc(Nc2ncc([C@H](NC(=O)c3nccs3)C(C)(C)C)cc2Cl)cn1 | 30.9 | –
CCC[C@@H](NC(=O)c1nccs1)c1cnc(Nc2cnc(C)nc2)c(Cl)c1 | 43.9 | –

SMILES | IC50 [1] [nM] | also measured
CCC[C@@H](NC(=O)c1nccs1)c1cnc(Nc2ccc(F)nc2)c(Cl)c1 | 12.8 | –
Cc1ccc(Nc2ncc([C@@H](NC(=O)c3nccs3)C(C)C)cc2Cl)cn1 | 1050 | –
C/C=C/C[C@@H](NC(=O)c1nccs1)c1cnc(Nc2ccc(C)nc2)c(Cl)c1 | 8.8 | –
COC[C@H](NC(=O)c1nccs1)c1cnc(Nc2ccc(C)nc2)c(Cl)c1 | 55.9 | –
CCC[C@@H](NC(=O)c1ccccn1)c1cnc(Nc2ccc(C)nc2)c(Cl)c1 | 27.8 | –
Cc1ccc(Nc2ncc([C@@H](Cc3ccccc3)NC(=O)c3nccs3)cc2Cl)cn1 | 55.5 | –
CCC[C@@H](NC(=O)c1nccs1)c1cnc(Nc2ccc(C(F)(F)F)nc2)c(Cl)c1 | – | inhibition [2]: 31%
Cc1ccc(Nc2ncc([C@H](NC(=O)c3nccs3)C3CC3)cc2Cl)cn1 | 9.7 | –
Cc1ccc(Nc2ncc([C@@H](NC(=O)c3nccs3)C3CCC3)cc2Cl)cn1 | > 1000 | –
CCC[C@@H](NC(=O)c1ncc(C)s1)c1cnc(Nc2ccc(C)nc2)c(Cl)c1 | – | inhibition [2]: 49%
Cc1ccc(Nc2ncc([C@H](NC(=O)c3nccs3)C3CCCCC3)cc2Cl)cn1 | 37.8 | –
CCC[C@H](NC(=O)c1nccs1)c1cnc(Nc2ccc(C)nc2)c(Cl)c1 | 978 | –
C=CC[C@@H](NC(=O)c1nccs1)c1cnc(Nc2ccc(C)nc2)c(Cl)c1 | 2.4 | Activity (Mus musculus [3]): Active; Activity (Mus musculus [4]): Non-toxic
CCC[C@@H](NC(=O)c1nccs1)c1cnc(Nc2ccc(OC)nc2)c(Cl)c1 | 13.3 | –
CCCN(Cc1cnc(Nc2ccc(C)nc2)c(Cl)c1)C(=O)c1nccs1 | 584 | –
Cc1ccc(Nc2ncc([C@H](NC(=O)c3nccs3)C(C)C)cc2Cl)cn1 | 7.5 | –
